Consider 1 compound from ChEMBL document CHEMBL5661979, “Pharmacological inhibition of BMK1 suppresses tumor growth through promyelocytic leukemia protein” (Cancer Cell, 2010).

The structures appear in SMILES notation.

Common to all, as to assay type: subcellular
The target of assay [1] is T1, Serine/threonine-protein kinase 4 (Homo sapiens) (UniProt Q13043).
T1 sequence (whole entry): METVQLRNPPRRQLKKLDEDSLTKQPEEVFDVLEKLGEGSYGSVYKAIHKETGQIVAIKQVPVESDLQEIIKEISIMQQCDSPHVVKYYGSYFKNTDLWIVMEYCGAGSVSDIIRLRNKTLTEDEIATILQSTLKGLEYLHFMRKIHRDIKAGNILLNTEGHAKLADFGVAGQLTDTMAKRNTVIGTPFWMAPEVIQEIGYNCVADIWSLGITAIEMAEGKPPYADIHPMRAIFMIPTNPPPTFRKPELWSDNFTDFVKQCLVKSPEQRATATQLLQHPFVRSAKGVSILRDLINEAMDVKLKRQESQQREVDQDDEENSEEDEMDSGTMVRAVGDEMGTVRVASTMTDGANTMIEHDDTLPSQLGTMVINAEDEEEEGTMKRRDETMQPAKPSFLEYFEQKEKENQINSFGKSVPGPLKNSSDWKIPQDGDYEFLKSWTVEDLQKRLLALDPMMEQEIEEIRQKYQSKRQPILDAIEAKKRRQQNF
As to the kind of experiment: Inhibition of MST1 in human HeLa cells lysate at 10 uM pre incubated for 15 mins followed by ATP acyl phosphate probe addition and measured after 10 mins by LC-MS/MS analysis relative to control. As to conditions: time 25.0 min.

Assay [2] has as its target Serine/threonine-protein kinase Nek9 (Homo sapiens, UniProt Q8TD19). Description: Inhibition of NEK9 in human HeLa cells lysate pre incubated for 15 mins followed by ATP acyl phosphate probe addition and measured after 10 mins by LC-MS/MS analysis.
The target in assay [3] is Peripheral plasma membrane protein CASK (Homo sapiens) (UniProt O14936). Description: Inhibition of CASK in human HeLa cells lysate at 2 uM pre incubated for 15 mins followed by ADP acyl phosphate probe addition and measured after 10 mins by LC-MS/MS analysis relative to control. The settings on record: time 25.0 min. The essentials: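 KiNativ profiling in HeLa lysate (5 mg/mL total protein). Lysate incubated 15 min with inhibitor at 50, 10, 2, 0.8 or 0 μM. ATP or ADP acylphosphate probe then added (5 μM final) and reacted 10 min. Reaction stopped with urea and analysed by targeted MS, using up to four fragment ions per kinase peptide-probe conjugate. % inhibition taken against untreated lysate. Run in duplicate.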
Chain of Peripheral plasma membrane protein CASK (Homo sapiens) (O14936 whole entry, the tested form may be a part): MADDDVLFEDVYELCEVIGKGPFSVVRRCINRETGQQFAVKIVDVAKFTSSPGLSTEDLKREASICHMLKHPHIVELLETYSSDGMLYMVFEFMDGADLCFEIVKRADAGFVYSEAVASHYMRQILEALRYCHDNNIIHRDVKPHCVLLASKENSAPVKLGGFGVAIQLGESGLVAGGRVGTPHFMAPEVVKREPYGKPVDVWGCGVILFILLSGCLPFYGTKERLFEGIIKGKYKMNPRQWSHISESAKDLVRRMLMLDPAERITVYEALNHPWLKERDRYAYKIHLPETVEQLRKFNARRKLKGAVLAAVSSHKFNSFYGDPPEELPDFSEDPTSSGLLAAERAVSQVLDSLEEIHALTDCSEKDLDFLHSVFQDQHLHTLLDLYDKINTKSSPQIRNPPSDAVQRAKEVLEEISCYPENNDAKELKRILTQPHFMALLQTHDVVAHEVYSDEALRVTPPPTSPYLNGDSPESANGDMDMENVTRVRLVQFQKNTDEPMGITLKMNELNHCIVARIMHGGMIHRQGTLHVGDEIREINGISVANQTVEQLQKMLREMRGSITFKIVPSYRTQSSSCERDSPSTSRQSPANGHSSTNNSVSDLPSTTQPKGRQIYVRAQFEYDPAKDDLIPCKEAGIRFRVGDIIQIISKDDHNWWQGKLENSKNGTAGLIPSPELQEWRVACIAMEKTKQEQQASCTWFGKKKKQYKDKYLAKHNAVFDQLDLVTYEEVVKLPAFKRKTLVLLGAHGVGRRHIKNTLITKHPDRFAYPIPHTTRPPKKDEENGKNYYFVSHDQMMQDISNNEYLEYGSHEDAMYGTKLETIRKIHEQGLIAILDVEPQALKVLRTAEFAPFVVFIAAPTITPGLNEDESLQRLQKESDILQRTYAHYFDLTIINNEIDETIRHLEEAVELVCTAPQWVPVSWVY

The target of assay [4] is Ribosomal protein S6 kinase alpha-3 (Homo sapiens, UniProt P51812). As to the kind of experiment: Inhibition of RSK2 domain 1 active form in human HeLa cells lysate at 2 uM pre incubated for 15 mins followed by ATP acyl phosphate probe addition and measured after 10 mins by LC-MS/MS analysis relative to control. As to conditions: time 25.0 min.
Chain of Ribosomal protein S6 kinase alpha-3 (P51812 whole entry, the tested form may be a part): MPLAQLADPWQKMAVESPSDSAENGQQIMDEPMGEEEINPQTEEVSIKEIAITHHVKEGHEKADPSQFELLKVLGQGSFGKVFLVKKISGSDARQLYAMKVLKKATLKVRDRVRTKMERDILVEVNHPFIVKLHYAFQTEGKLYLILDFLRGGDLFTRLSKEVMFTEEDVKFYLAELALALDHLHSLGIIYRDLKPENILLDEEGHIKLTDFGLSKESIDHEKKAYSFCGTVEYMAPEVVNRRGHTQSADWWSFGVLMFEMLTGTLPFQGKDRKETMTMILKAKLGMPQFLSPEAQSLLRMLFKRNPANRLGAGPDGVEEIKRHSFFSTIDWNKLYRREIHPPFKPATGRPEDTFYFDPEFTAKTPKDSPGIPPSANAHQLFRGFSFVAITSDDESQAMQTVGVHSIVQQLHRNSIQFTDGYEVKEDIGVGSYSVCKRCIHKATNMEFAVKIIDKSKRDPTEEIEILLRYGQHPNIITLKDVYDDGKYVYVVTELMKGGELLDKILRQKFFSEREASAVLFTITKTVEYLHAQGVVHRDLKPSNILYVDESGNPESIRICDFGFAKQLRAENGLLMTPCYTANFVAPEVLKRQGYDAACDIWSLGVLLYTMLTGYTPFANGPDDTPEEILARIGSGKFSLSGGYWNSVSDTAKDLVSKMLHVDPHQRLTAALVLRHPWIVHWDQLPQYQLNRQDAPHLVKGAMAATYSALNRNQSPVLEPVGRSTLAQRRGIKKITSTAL
The target in assay [5] is T2, Dual specificity mitogen-activated protein kinase kinase 4 (Homo sapiens) (UniProt P45985).
T2 sequence (whole entry): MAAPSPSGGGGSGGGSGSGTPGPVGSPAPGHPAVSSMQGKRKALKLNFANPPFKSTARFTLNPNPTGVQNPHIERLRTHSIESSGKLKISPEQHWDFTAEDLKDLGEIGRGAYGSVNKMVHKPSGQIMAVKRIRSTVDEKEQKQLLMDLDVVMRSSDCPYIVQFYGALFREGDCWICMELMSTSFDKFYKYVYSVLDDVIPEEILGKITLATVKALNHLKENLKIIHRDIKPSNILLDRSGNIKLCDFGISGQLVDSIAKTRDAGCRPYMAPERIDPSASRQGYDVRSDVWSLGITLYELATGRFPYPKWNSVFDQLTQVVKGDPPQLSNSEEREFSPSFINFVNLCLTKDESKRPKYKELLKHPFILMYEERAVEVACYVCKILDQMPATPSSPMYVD
Description: Inhibition of MAP2K4 in human HeLa cells lysate at 10 uM pre incubated for 15 mins followed by ATP acyl phosphate probe addition and measured after 10 mins by LC-MS/MS analysis relative to control. As to conditions: time 25.0 min.

Assay [6] addresses Dual specificity mitogen-activated protein kinase kinase 7 (Homo sapiens, UniProt O14733). As to the kind of experiment: Inhibition of MAP2K7 in human HeLa cells lysate pre incubated for 15 mins followed by ADP acyl phosphate probe addition and measured after 10 mins by LC-MS/MS analysis.
Assay [7] deals with Ribosomal protein S6 kinase alpha-1 (Homo sapiens, UniProt Q15418). As to the kind of experiment: Inhibition of RSK1 domain 2 K2 site in human HeLa cells lysate at 50 uM pre incubated for 15 mins followed by ADP acyl phosphate probe addition and measured after 10 mins by LC-MS/MS analysis relative to control. The settings on record: time 25.0 min.
Chain of Ribosomal protein S6 kinase alpha-1 (Q15418 whole entry, the tested form may be a part): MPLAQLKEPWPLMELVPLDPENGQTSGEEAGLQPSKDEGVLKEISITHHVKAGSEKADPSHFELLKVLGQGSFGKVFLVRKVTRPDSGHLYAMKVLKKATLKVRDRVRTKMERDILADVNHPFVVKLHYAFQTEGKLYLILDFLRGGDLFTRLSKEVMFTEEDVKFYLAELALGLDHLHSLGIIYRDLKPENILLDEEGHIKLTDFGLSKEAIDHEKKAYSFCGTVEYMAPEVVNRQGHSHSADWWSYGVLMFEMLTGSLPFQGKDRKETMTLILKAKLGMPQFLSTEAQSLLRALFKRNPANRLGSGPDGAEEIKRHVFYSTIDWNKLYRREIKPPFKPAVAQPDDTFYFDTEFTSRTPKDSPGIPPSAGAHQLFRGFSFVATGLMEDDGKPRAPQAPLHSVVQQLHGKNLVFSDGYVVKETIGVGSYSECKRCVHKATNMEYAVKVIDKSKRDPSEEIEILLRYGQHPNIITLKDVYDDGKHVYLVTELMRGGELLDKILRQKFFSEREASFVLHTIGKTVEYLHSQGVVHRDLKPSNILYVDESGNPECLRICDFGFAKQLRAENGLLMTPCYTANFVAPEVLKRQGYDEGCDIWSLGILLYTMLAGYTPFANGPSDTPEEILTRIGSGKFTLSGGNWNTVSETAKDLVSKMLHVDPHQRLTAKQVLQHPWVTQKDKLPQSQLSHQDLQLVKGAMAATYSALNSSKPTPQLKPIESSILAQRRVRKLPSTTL
Assay [8] addresses Serine/threonine-protein kinase PLK1 (Homo sapiens, UniProt P53350). As to the kind of experiment: Inhibition of PLK1 in human HeLa cells lysate at 2 uM pre incubated for 15 mins followed by ADP acyl phosphate probe addition and measured after 10 mins by LC-MS/MS analysis relative to control. The settings on record: time 25.0 min.
For assay [9], the target named is Serine/threonine-protein kinase ATR (Homo sapiens, UniProt Q13535). Description: Inhibition of ATR in human HeLa cells lysate pre incubated for 15 mins followed by ATP acyl phosphate probe addition and measured after 10 mins by LC-MS/MS analysis. An outline of the steps:
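KiNativ-type profiling in HeLa lysate (5 mg/mL total protein). Lysate preincubated 15 min with inhibitor at 50, 10, 2, 0.8 or 0 μM, then ATP or ADP acylphosphate probe added (5 μM final) for 10 min. Reaction stopped with urea and analysed by targeted MS, using up to four fragment ions per kinase peptide-probe conjugate. % inhibition calculated against untreated lysate. Duplicate reactions.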

A short description of assay [10]: Inhibition of MSK1/2 in human HeLa cells lysate pre incubated for 15 mins followed by ATP acyl phosphate probe addition and measured after 10 mins by LC-MS/MS analysis.

Chain of Serine/threonine-protein kinase PLK1 (P53350 whole entry): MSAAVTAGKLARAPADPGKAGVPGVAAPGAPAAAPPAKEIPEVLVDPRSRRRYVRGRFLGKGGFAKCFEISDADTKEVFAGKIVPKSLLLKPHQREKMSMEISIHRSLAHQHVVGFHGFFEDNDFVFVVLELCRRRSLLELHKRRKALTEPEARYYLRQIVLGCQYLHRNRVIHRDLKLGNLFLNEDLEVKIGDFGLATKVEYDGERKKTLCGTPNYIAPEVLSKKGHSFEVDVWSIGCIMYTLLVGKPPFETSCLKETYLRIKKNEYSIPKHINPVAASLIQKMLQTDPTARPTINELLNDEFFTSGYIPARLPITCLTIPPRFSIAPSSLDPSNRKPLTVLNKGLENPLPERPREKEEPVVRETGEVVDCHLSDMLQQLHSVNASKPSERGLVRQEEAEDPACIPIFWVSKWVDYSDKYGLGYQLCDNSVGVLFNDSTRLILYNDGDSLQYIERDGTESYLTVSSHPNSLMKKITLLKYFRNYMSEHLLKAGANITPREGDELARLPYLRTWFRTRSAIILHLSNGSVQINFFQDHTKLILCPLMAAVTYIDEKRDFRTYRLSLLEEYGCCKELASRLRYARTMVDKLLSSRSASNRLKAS
Chain of Serine/threonine-protein kinase Nek9 (Q8TD19 whole entry, the tested form may be a part): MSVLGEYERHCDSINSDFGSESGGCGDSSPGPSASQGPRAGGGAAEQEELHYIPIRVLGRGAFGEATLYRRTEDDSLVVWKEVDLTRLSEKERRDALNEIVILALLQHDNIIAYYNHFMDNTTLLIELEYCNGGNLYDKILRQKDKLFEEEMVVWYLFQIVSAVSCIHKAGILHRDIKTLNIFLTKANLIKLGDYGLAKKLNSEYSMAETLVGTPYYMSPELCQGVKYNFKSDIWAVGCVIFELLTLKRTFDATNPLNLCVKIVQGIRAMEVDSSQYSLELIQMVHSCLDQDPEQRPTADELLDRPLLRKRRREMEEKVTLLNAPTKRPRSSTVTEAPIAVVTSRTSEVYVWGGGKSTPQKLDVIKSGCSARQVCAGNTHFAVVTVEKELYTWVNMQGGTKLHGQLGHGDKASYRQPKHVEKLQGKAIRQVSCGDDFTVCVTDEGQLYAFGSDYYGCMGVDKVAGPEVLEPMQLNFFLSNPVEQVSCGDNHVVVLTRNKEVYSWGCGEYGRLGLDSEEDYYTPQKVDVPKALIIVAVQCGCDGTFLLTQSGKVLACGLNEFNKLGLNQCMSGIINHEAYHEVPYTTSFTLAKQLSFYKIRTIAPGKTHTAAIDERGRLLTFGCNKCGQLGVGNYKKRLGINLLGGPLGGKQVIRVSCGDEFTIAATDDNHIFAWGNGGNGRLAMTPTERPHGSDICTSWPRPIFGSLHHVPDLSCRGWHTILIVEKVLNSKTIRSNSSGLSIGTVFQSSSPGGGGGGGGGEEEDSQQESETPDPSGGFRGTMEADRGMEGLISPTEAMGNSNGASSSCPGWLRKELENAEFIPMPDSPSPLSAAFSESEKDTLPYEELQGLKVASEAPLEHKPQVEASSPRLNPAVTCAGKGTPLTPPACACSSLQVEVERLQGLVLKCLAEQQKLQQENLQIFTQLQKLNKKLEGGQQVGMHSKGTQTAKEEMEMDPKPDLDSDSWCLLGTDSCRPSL
Chain of Dual specificity mitogen-activated protein kinase kinase 7 (O14733 whole entry, the tested form may be a part): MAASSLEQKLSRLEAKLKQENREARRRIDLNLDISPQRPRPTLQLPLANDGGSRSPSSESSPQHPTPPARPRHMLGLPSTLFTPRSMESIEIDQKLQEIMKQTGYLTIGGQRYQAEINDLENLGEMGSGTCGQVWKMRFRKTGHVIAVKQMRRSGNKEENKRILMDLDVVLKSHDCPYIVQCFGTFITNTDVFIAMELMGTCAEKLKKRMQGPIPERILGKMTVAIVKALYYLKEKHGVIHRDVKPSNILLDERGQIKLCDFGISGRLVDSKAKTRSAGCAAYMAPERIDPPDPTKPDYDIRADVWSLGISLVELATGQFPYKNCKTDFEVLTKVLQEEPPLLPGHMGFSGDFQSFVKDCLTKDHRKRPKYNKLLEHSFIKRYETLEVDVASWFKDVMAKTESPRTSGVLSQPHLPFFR

Consider `CCOc1cc(N2CCC(O)CC2)ccc1Nc1ncc2c(n1)N(C)c1ccccc1C(=O)N2C`, for which the inhibition (usually the change of the read-out against control, counted positive when it falls) in [1] was 1.1%; in assay [3], 12.1%; in assay [4] it was 8.2%; in assay [5], 3.9%; in assay [7] it was 65.6%; in assay [8] it was 0%. Moreover, the half-inhibitory concentration (IC50) in [2], in assay [6], in assay [9] and in assay [10] was greater than 50 µM in each case.
